Data from article PMC10405366 (Molecular pharmaceutics, 2023).

Tests used:
[1] = system: OVCAR8-RFP cells xenografted IP; test: OVCAR8-RFP IP xenograft; format: in vivo, mouse; details: for tumor burden: compared to DMSO
OVCAR8 spheroids = test: Spheroid viability assay; format: cell-based, human; details: read-out: IC50, spheroid viability, 7 days
How it was run: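 OVCAR8 cells (5000 in 80 μL medium per well) were formed into spheroids in ultra-low-attachment round-bottom wells. Spheroids were treated for 7 days with test compound, DMSO vehicle or paclitaxel control. Viability was measured with CellTiter-Glo after 30 min shaking for lysis, read as luminescence. Dose–response curves were normalized to vehicle to give IC50. Data are mean ± SEM from three biological replicates.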

OVCAR3 = test: Cell viability assay; format: cell-based, human; details: OVCAR3, 72 h, average
How it was run: (§1)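 RPMI1640 (OVCAR3, OVCAR4, MDA-MB-435) or DMEM (OVCAR8, MDA-MB-231) was used, with 10% FBS and penicillin/streptomycin. Cells were STR-validated and kept below 20 passages. Cells were plated at 5000 per well overnight, then given test compound at final 0.95–250 nM (nine levels, 0.5% DMSO) for 72 h at 37 °C. Viability was read by CellTiter-Blue absorbance, and IC50 was taken relative to DMSO. Paclitaxel (0.39–100 nM) was the control, with three biological replicates.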

OVCAR8 [2] = test: 2D foci assay; format: cell-based, human; details: OVCAR8, 50 nM for 8 h, two weeks colony formation, relative to vehicle
How it was run: (§2)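 Cells were seeded at 200 per 60 mm dish and left to attach overnight. They were then exposed for 8 h to test compound (50 nM), DMSO vehicle or paclitaxel (10 nM). Medium was replaced and cells grew drug-free for about two weeks (15 days). Colonies were fixed in 4% paraformaldehyde, stained with 0.05% crystal violet, imaged and counted. There were three biological replicates, compared with vehicle by Dunnett's test.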

OVCAR8 [3] = test: Cell viability assay; format: cell-based, human
How it was run: as §1

OVCAR4 [4] = test: Cell viability assay; format: cell-based, human
How it was run: as §1

MDA-MB-435 = test: Cell viability assay; format: cell-based, human; details: MDA-MB-435, 72 h, average
How it was run: as §1

[5] = system: A2780 human ovarian cancer cell lines; details: cited from earlier work
murine lymphoma L5178Y = details: mouse lymphoma cells (L5178Y); cited from earlier work
OVCAR4 [6] = test: 2D foci assay; format: cell-based, human; details: OVCAR4, 50 nM for 8 h, two weeks colony formation, relative to vehicle
How it was run: as §2

MDA-MB-231 = test: Cell viability assay; format: cell-based, human; details: MDA-MB-231, 72 h, average
How it was run: as §1

Row | SMILES | tumor burden ([1]; 0.5 mg/kg twice weekly) | IC50 (OVCAR8 spheroids) [nM] | liver and organ gross morphology ([1]; 0.25 mg/kg in DMSO twice weekly for four weeks) | tumor burden ([1]; 0.25 mg/kg twice weekly for four weeks) | IC50 (OVCAR3) [nM] | foci formation (OVCAR8 [2]) | cytotoxic activity (OVCAR8 [3]) | cytotoxic activity (OVCAR4 [4]) | IC50 (MDA-MB-435) [nM] | growth of cells [5] | cytotoxic activity (murine lymphoma L5178Y) | foci formation (OVCAR4 [6]) | IC50 (MDA-MB-231) [nM]
1 | CC(=O)O[C@H]1C(=O)[C@@]2(C)[C@H]([C@H](OC(=O)c3ccccc3)[C@]3(O)C[C@H](OC(=O)[C@H](O)[C@@H](NC(=O)c4ccccc4)c4ccccc4)C(C)=C1C3(C)C)[C@]1(OC(C)=O)CO[C@@H]1C[C@@H]2O [taxol, paclitaxel, reference compound] | reduced | – | – | – | – | – | – | – | – | – | – | – | –
2 | CC(O)[C@@]12SS[C@]3(C(=O)N1C)[C@@H](O)C1([C@@]45c6ccccc6N[C@@H]4N4C(=O)[C@]6(C(C)O)SS[C@]4(C(=O)N6C)[C@H]5O)c4ccccc4N[C@@H]1N3C2=O (stereo partly shown) [verticillin D] | – | 1170 | gross morphological liver damage and fused organs | reduced | 34.2 | completely abrogated foci formation | nanomolar cytotoxic activity | nanomolar cytotoxic activity | 35.3 | inhibit the growth | moderate cytotoxic activity | completely abrogated foci formation | 12.2
